Active and inactive are the calls of the source. No cut-off for these calls is given here.
Experiments:
Mus musculus [1] = experiment: Antiinflammatory activity in po dosed mouse assessed as inhibition of LPS-induced TNFalpha production administered 30 mins before LPS challenge measured after 1 hr by ELISA; format: functional; conditions: read-out: ID50 (the source's name)
Summary of the method: (§1)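 Groups of five mice were used. ID50 came from a least-squares linear regression of % inhibition against log dose, with 95% confidence intervals by Fieller's theorem.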

Blood [2] = experiment: Antiinflammatory activity in human whole blood assessed as inhibition of LPS-induced TNFalpha production after 6 hrs by immunoassay; format: functional, tissue-based
Summary of the method: (§2)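 Values are the mean and SD of three to four determinations. IC50 came from a least-squares linear regression of % inhibition against log concentration, with 95% confidence intervals by Fieller's theorem.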

[3] = target: T1, Mitogen-activated protein kinase 12 (Homo sapiens) (UniProt P53778); experiment: Inhibition of p38-gamma at 10 uM
T1 sequence (whole entry): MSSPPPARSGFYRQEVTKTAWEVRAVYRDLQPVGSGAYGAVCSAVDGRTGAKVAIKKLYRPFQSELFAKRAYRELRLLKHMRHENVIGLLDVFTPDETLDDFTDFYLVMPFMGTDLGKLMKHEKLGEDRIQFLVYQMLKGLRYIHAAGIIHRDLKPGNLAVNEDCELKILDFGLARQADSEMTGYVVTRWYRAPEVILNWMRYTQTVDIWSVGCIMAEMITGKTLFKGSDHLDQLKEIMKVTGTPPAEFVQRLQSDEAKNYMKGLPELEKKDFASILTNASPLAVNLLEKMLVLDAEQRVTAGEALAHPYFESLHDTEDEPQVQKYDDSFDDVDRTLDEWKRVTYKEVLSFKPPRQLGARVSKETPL

Mus musculus [4] = experiment: Antiinflammatory activity in po dosed mouse assessed as inhibition of LPS-induced IL-6 production; format: functional; conditions: read-out: ID50 (the source's name); summary of the method: as §1
Rattus norvegicus [5] = experiment: Antiarthritic activity in po dosed heat-killed mycobacterium tuberculosis-induced rat arthritis model assessed as decrease in paw volume administered QD for 20 days measured on day 21 by plethysmometry; format: functional; conditions: read-out: ID50 (the source's name)
[6] = target: T2, Mitogen-activated protein kinase 13 (Homo sapiens, UniProt O15264); experiment: Inhibition of p38delta
T2 sequence (O15264 whole entry): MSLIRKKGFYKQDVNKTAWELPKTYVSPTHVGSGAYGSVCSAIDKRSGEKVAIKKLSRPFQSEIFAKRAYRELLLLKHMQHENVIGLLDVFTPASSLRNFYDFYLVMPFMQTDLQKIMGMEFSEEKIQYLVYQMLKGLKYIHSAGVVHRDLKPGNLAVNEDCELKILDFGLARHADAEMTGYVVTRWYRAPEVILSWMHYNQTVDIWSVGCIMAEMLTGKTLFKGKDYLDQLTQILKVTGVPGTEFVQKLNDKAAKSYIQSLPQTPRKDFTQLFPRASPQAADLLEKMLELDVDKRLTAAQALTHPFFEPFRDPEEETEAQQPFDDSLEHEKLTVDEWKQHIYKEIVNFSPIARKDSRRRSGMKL
Summary of the method: (§3)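 Kinase inhibition IC50 was the mean and SD of three to four determinations. It was derived by least-squares linear regression of % inhibition against log concentration, with 95% confidence intervals by Fieller's theorem.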

Blood [7] = experiment: Antiinflammatory activity in human whole blood assessed as inhibition of LPS-induced IL1-beta production after 6 hrs by immunoassay; format: functional, tissue-based; summary of the method: as §2
Blood [8] = experiment: Antiinflammatory activity in human whole blood assessed as inhibition of LPS-induced IL-6 production after 6 hrs by immunoassay; format: functional, tissue-based; summary of the method: as §2
[9] = target: Mitogen-activated protein kinase 14 (Homo sapiens, UniProt Q16539); experiment: Inhibition of p38alpha; summary of the method: as §3
[10] = target: T3, Mitogen-activated protein kinase 12 (Homo sapiens, UniProt P53778); experiment: Inhibition of p38-gamma; summary of the method: as §3
T3 sequence (P53778 whole entry): T1 sequence (whole entry)

Blood [11] = experiment: Antiinflammatory activity in human whole blood assessed as inhibition of LPS-induced IL-8 production after 6 hrs by immunoassay; format: functional, tissue-based; summary of the method: as §2
Rattus norvegicus [12] = experiment: Analgesic activity in po dosed heat-killed mycobacterium tuberculosis-induced rat arthritis model assessed as decrease in squeaking behavior after 72 hrs […]; format: functional; conditions: read-out: ID50 (the source's name)
[13] = target: Mitogen-activated protein kinase 11 (Homo sapiens, UniProt Q15759); experiment: Inhibition of p38beta; summary of the method: as §3
Rattus norvegicus [14] = experiment: Antiarthritic activity in po dosed heat-killed mycobacterium tuberculosis-induced rat arthritis model assessed as decrease in paw volume administered BID for 7 days measured 24 hrs post last dose by plethysmometry; format: functional; conditions: read-out: ID50 (the source's name)
Summary of the method: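 Adjuvant arthritis was established by day 18, and rats with injected-foot volume ≥2.75 mL were grouped to equal means. Test agents in 0.5% CMC were given orally at 5 mL/kg twice daily on days 18–24. Feet were measured by plethysmometer on days 18, 20, 23 and 25. The swelled-foot ratio (day 25/day 18, corrected by normal animals) gave % inhibition versus controls. n=5.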

[15] = target: T4, Mitogen-activated protein kinase 13 (Homo sapiens) (UniProt O15264); experiment: Inhibition of p38delta at 10 uM
T4 sequence (whole entry): T2 sequence (O15264 whole entry)

Mus musculus [16] = species: Mus musculus; experiment: Antiarthritic activity in DBA/1 mouse assessed as inhibition of collagen-induced arthritis; format: functional; conditions: read-out: ID50 (the source's name); summary of the method: as §1
Mus musculus [17] = experiment: Antiinflammatory activity in po dosed mouse assessed as inhibition of LPS-induced IL1-beta production administered 2 hrs after LPS challenge; format: functional; conditions: read-out: ID50 (the source's name); summary of the method: as §1
Mus musculus [18] = species: Mus musculus; experiment: Antiarthritic activity in DBA/1 mouse assessed as inhibition of anti-collagen antibody-induced arthritis after 3 weeks; format: functional; conditions: DBA/1, 504 h, read-out: ID50 (the source's name); summary of the method: as §1
Blood [19] = experiment: Antiinflammatory activity in human whole blood assessed as inhibition of LPS-induced TNFalpha production at 1 uM after 6 hrs by immunoassay; format: functional

Mitogen-activated protein kinase 14, sequence (Q16539 whole entry): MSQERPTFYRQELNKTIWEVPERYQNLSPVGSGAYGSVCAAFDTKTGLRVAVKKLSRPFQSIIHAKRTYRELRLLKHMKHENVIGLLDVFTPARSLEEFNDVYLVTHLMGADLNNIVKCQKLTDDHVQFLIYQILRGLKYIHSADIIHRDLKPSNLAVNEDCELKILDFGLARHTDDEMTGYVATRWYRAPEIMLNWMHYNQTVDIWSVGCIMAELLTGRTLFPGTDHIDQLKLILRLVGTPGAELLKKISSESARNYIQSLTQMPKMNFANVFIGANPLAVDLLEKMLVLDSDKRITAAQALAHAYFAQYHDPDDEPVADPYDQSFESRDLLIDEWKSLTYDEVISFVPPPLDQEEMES
Mitogen-activated protein kinase 11, sequence (Q15759 whole entry): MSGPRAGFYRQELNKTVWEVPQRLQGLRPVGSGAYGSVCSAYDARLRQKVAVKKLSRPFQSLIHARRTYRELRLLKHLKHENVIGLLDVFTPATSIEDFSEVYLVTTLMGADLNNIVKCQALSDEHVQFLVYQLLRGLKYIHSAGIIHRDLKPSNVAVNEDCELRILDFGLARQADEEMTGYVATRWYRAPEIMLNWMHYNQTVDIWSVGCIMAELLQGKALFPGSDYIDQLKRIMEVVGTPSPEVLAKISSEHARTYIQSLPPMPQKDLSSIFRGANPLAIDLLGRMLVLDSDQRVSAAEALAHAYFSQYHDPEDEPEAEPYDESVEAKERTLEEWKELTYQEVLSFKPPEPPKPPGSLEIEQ

Fc1ccc(-c2[nH]cc(C3=CC4CCCN4CC3)c2-c2ccncc2)cc1 (stereo not drawn)
ED50 (Mus musculus [1]): 1.09 mg/kg | IC50 (Blood [2]): 42 nM

Fc1ccc(-c2[nH]cc(C3=CCN4CCCC4C3)c2-c2ccncc2)cc1 (stereo not drawn)
ED50 (Mus musculus [1]): 2.85 mg/kg | IC50 (Blood [2]): 600 nM

Fc1ccc(-c2[nH]cc(C3=C[C@@H]4CCCN4CC3)c2-c2ccncc2)cc1
inhibition [3]: inactive | ED50 (Mus musculus [4]): 0.11 mg/kg | ED50 (Rattus norvegicus [5]): 3.1 mg/kg | IC50 [6]: > 10000 nM | IC50 (Blood [7]): 20 nM | IC50 (Blood [8]): 880 nM | IC50 [9]: 34 nM | IC50 [10]: > 10000 nM | IC50 (Blood [11]): 16 nM | ED50 (Rattus norvegicus [12]): 2.9 mg/kg | IC50 [13]: 572 nM | ED50 (Mus musculus [1]): 0.93 mg/kg | ED50 (Rattus norvegicus [14]): 4.9 mg/kg | inhibition [15]: inactive | ED50 (Mus musculus [16]): 2.38 mg/kg | IC50 (Blood [2]): 26 nM | ED50 (Mus musculus [17]): 8.63 mg/kg | ED50 (Mus musculus [18]): 2.22 mg/kg

Fc1ccc(-c2[nH]cc(C3=CC4CCCCN4CC3)c2-c2ccncc2)cc1 (stereo not drawn)
ED50 (Mus musculus [1]): 2.27 mg/kg | IC50 (Blood [2]): 310 nM

Fc1ccc(-c2[nH]cc(C3=C[C@H]4CCCN4CC3)c2-c2ccncc2)cc1
ED50 (Mus musculus [1]): 6.59 mg/kg | inhibition at 1 µM (Blood [19]): 49%

Fc1ccc(-c2[nH]cc(C3=CCN4CCCCC4C3)c2-c2ccncc2)cc1 (stereo not drawn)
ED50 (Mus musculus [1]): 3.55 mg/kg | IC50 (Blood [2]): 810 nM
